Source: ChEMBL document CHEMBL2417509, “Synthesis and biological evaluation of prodigiosene conjugates of porphyrin, estrone and 4-hydroxytamoxifen” (2013)

Legend:
Type in all cases: functional
T47D = assay: Cytotoxicity against human T47D cells after 2 days by sulforhodamine B assay; conditions: 48 h
Procedure, shortened: (§1)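 NCI DTP NCI60 multi-dose screen (59 human tumour lines available). Cells exposed to compound over a 5-log mol/L concentration range for 2 days, then fixed and stained with sulphorhodamine B, with optical density read. Growth inhibition calculated relative to time-zero cells and untreated cells, giving GI50 (half-maximal growth inhibition concentration). Average of two replicates.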

UO-31 = assay: Cytotoxicity against human UO31 cells after 2 days by sulforhodamine B assay; conditions: UO-31, 48 h; procedure, shortened: as §1
SF-295 = assay: Cytotoxicity against human SF295 cells after 2 days by sulforhodamine B assay; conditions: SF-295, 48 h
Procedure, shortened: (§2)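 NCI60 multi-dose screen, 59 human tumour lines available. Cells exposed to compound across a 5-log mol/L concentration range for 2 days, then fixed and stained with sulphorhodamine B, optical density read. Growth inhibition calculated against time-zero control and untreated cells. GI50 derived from the dose series, average of two replicates.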

COLO 205 = assay: Cytotoxicity against human COLO205 cells after 2 days by sulforhodamine B assay; conditions: COLO 205, 48 h; procedure, shortened: as §2
SK-MEL-5 = assay: Cytotoxicity against human SK-MEL-5 cells after 2 days by sulforhodamine B assay; conditions: SK-MEL-5, 48 h; procedure, shortened: as §2
SNB-75 = assay: Cytotoxicity against human SNB75 cells after 2 days by sulforhodamine B assay; conditions: SNB-75, 48 h; procedure, shortened: as §1
786-0 = assay: Cytotoxicity against human 786-0 cells after 2 days by sulforhodamine B assay; conditions: 786-0, 48 h; procedure, shortened: as §2
SR = assay: Cytotoxicity against human SR cells after 2 days by sulforhodamine B assay; conditions: 48 h; procedure, shortened: as §1
SF-268 = assay: Cytotoxicity against human SF268 cells after 2 days by sulforhodamine B assay; conditions: SF-268, 48 h; procedure, shortened: as §2
KM12 = assay: Cytotoxicity against human KM12 cells after 2 days by sulforhodamine B assay; conditions: KM12, 48 h; procedure, shortened: as §2
MDA-MB-231 = assay: Cytotoxicity against human MDA-MB-231 cells after 2 days by sulforhodamine B assay; conditions: MDA-MB-231, 48 h; procedure, shortened: as §2
NCI-H322M = assay: Cytotoxicity against human NCI-H322M cells after 2 days by sulforhodamine B assay; conditions: 48 h; procedure, shortened: as §2
LOX IMVI = assay: Cytotoxicity against human LOXIMVI cells after 2 days by sulforhodamine B assay; conditions: 48 h; procedure, shortened: as §2
OVCAR-8 = assay: Cytotoxicity against human OVCAR8 cells after 2 days by sulforhodamine B assay; conditions: OVCAR-8, 48 h; procedure, shortened: as §2
OVCAR-3 = assay: Cytotoxicity against human OVCAR3 cells after 2 days by sulforhodamine B assay; conditions: OVCAR-3, 48 h; procedure, shortened: as §2
HOP-62 = assay: Cytotoxicity against human HOP62 cells after 2 days by sulforhodamine B assay; conditions: HOP-62, 48 h; procedure, shortened: as §2
MDA-MB-468 = assay: Cytotoxicity against human MDA-MB-468 cells after 2 days by sulforhodamine B assay; conditions: MDA-MB-468, 48 h; procedure, shortened: as §2
TK-10 = assay: Cytotoxicity against human TK10 cells after 2 days by sulforhodamine B assay; conditions: TK-10, 48 h; procedure, shortened: as §1
HCC 2998 = assay: Cytotoxicity against human HCC2998 cells after 2 days by sulforhodamine B assay; conditions: HCC 2998, 48 h; procedure, shortened: as §2
MOLT-4 = assay: Cytotoxicity against human MOLT4 cells after 2 days by sulforhodamine B assay; conditions: MOLT-4, 48 h; procedure, shortened: as §2
NCI-H460 = assay: Cytotoxicity against human NCI-H460 cells after 2 days by sulforhodamine B assay; conditions: NCI-H460, 48 h; procedure, shortened: as §2
RPMI-8226 = assay: Cytotoxicity against human RPMI8226 cells after 2 days by sulforhodamine B assay; conditions: RPMI-8226, 48 h; procedure, shortened: as §2
DU-145 = assay: Cytotoxicity against human DU145 cells after 2 days by sulforhodamine B assay; conditions: DU-145, 48 h; procedure, shortened: as §2
HT-29 = assay: Cytotoxicity against human HT-29 cells after 2 days by sulforhodamine B assay; conditions: HT-29, 48 h; procedure, shortened: as §2
CCRF-CEM = assay: Cytotoxicity against human CCRF-CEM cells after 2 days by sulforhodamine B assay; conditions: 48 h; procedure, shortened: as §2
SK-MEL-28 = assay: Cytotoxicity against human SK-MEL-28 cells after 2 days by sulforhodamine B assay; conditions: SK-MEL-28, 48 h; procedure, shortened: as §2
A498 = assay: Cytotoxicity against human A498 cells after 2 days by sulforhodamine B assay; conditions: A498, 48 h; procedure, shortened: as §2
HL-60(TB) = assay: Cytotoxicity against human HL-60(TB) cells after 2 days by sulforhodamine B assay; conditions: HL-60, 48 h
Procedure, shortened: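 NCI60 multi-dose screen: cells exposed to compound over a 5-log mol/L concentration range for 2 days, then fixed and stained with sulphorhodamine B and optical density read. Growth inhibition calculated relative to time-zero control and untreated cells; GI50 reported as average of two replicates.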

M14 = assay: Cytotoxicity against human M14 cells after 2 days by sulforhodamine B assay; conditions: M14, 48 h; procedure, shortened: as §2
BT-549 = assay: Cytotoxicity against human BT549 cells after 2 days by sulforhodamine B assay; conditions: BT-549, 48 h; procedure, shortened: as §2
[1] = read-out: LC50 (the source's name)

SMILES: CC/C(=C(/c1ccc(OCCN(C)C)cc1)c1ccc(OC(=O)CCCCCCCCC(=O)C2=C(C)/C(=C/c3[nH]c(-c4ccc[nH]4)cc3OC)N=C2C)cc1)c1ccccc1
- GI50 (T47D): 3.55 µM
- LC50 (concentration killing 50% of cells) (T47D): > 100 µM
- TGI (T47D): > 100 µM
- GI50 (UO-31): 4.47 µM
- LC50 (UO-31): > 100 µM
- TGI (UO-31): > 100 µM
- GI50 (SF-295): 10.7 µM
- LC50 (SF-295): > 100 µM
- TGI (SF-295): 61.7 µM
- GI50 (COLO 205): 8.13 µM
- LC50 (concentration killing 50% of cells) (COLO 205): > 100 µM
- TGI (COLO 205): 77.6 µM
- GI50 (SK-MEL-5): 1.62 µM
- LC50 (concentration killing 50% of cells) (SK-MEL-5): 6.46 µM
- TGI (SK-MEL-5): 3.24 µM
- GI50 (SNB-75): 4.17 µM
- LC50 (concentration killing 50% of starting cells) (SNB-75): > 100 µM
- TGI (SNB-75): > 100 µM
- GI50 (786-0): 5.25 µM
- LC50 (concentration killing 50% of cells) (786-0): > 100 µM
- TGI (786-0): > 100 µM
- GI50 (SR): 4.07 µM
- LC50 (concentration giving 50% net cell kill) (SR): > 100 µM
- TGI (SR): > 100 µM
- GI50 (SF-268): 6.61 µM
- LC50 (concentration killing 50% of cells) (SF-268): > 100 µM
- TGI (SF-268): > 100 µM
- GI50 (KM12): 5.25 µM
- LC50 (KM12): > 100 µM
- TGI (KM12): > 100 µM
- GI50 (MDA-MB-231): 3.39 µM
- LC50 (MDA-MB-231): > 100 µM
- TGI (MDA-MB-231): 18.2 µM
- GI50 (NCI-H322M): > 100 µM
- LC50 (concentration killing 50% of cells) (NCI-H322M): > 100 µM
- TGI (NCI-H322M): > 100 µM
- GI50 (LOX IMVI): 2.34 µM
- LC50 (LOX IMVI): 27.5 µM
- TGI (LOX IMVI): 5.89 µM
- GI50 (OVCAR-8): 9.12 µM
- LC50 (OVCAR-8): > 100 µM
- TGI (OVCAR-8): > 100 µM
- GI50 (OVCAR-3): 11 µM
- LC50 (OVCAR-3): > 100 µM
- TGI (OVCAR-3): > 100 µM
- GI50 (HOP-62): 16.9 µM
- TGI (HOP-62): > 100 µM
- CC50 (HOP-62; [1]): > 100 µM
- GI50 (MDA-MB-468): 3.63 µM
- LC50 (MDA-MB-468): > 100 µM
- TGI (MDA-MB-468): > 100 µM
- GI50 (TK-10): 20.9 µM
- LC50 (TK-10): > 100 µM
- TGI (TK-10): > 100 µM
- GI50 (HCC 2998): > 100 µM
- LC50 (50% lethal concentration) (HCC 2998): > 100 µM
- TGI (HCC 2998): > 100 µM
- GI50 (MOLT-4): 5.13 µM
- TGI (MOLT-4): > 100 µM
- CC50 (MOLT-4; [1]): > 100 µM
- GI50 (NCI-H460): 4.27 µM
- LC50 (NCI-H460): > 100 µM
- TGI (NCI-H460): > 100 µM
- GI50 (RPMI-8226): 3.72 µM
- LC50 (concentration killing 50% of cells present at time zero) (RPMI-8226): > 100 µM
- TGI (RPMI-8226): > 100 µM
- GI50 (DU-145): 8.13 µM
- LC50 (concentration killing 50% of starting cells) (DU-145): > 100 µM
- TGI (DU-145): > 100 µM
- GI50 (HT-29): 5.13 µM
- LC50 (HT-29): > 100 µM
- TGI (HT-29): > 100 µM
- GI50 (CCRF-CEM): 0.76 µM
- TGI (CCRF-CEM): > 100 µM
- CC50 (CCRF-CEM; [1]): > 100 µM
- GI50 (SK-MEL-28): 43.6 µM
- LC50 (SK-MEL-28): > 100 µM
- TGI (SK-MEL-28): > 100 µM
- GI50 (A498): 15.1 µM
- LC50 (A498): > 100 µM
- TGI (A498): 72.4 µM
- GI50 (HL-60(TB)): 12.3 µM
- TGI (HL-60(TB)): > 100 µM
- CC50 (HL-60(TB); [1]): > 100 µM
- GI50 (M14): 2.14 µM
- TGI (M14): 4.47 µM
- CC50 (M14; [1]): 9.33 µM
- GI50 (BT-549): 5.25 µM
- LC50 (concentration killing 50% of cells present at time zero) (BT-549): > 100 µM
- TGI (BT-549): > 100 µM
